From ChEMBL document CHEMBL4725282, “Discovery of a Conformationally Constrained Oxazolidinone with Improved Safety and Efficacy Profiles for the Treatment of Multidrug-Resistant Tuberculosis” (J Med Chem, 2020) come the findings set out here.

Data set [1] can be described thus: Genotoxicity in CHO-WBL cells assessed as chromosome aberration at 90 to 397.1 ug/ml incubated for 3 hrs followed by compound washout and measured after 17 hrs in absence of S9 fraction by Giemsa staining based. It is filed as toxicity, cell-based, Cricetulus griseus. Particulars: chinese hamster, dose 90-397.1 µg/ml. A digest of the protocol:
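CHO-WBL cells in McCoy's 5A with 10% FBS, seeded 20-24 h before treatment. Compound in DMSO, with or without serum-free S-9 mix. Treatment either 3 h, then HBSS wash and 17 h further culture, or 20 h; harvest at 20 h from treatment start. Colcemid 0.1 μg/mL for the final 2 h, hypotonic KCl, methanol:acetic acid fixation, Giemsa stain. 300 metaphases per concentration (150 per duplicate flask) scored.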

Data set [2] can be described thus: Toxicity in male Sprague-Dawley rat assessed as change in hemoglobin count at 50 mg/kg/day, po administered for 4 weeks followed by 2 week recovery period (Rvb =144 +/- 5 g/L). To be noted: in vivo, 672 h. The class given is organism-based.
Data set [3] in a line: Toxicity in male Sprague-Dawley rat assessed as change in reticulocyte level at 50 mg/kg/day, po administered for 4 weeks followed by 2 week recovery period (Rvb =2.48 +/- 0.34 %). The class given is organism-based. To be noted: in vivo, 672 h.
A short description of data set [4]: Toxicity in female Sprague-Dawley rat assessed as change in lymphocyte level at 450 mg/kg/day, po administered for 4 weeks followed by 2 week recovery period (Rvb =76.9 +/- 4.6 %). It is filed as organism-based. Particulars: in vivo, 672 h.
Data set [5] in a line: Toxicity in female Sprague-Dawley rat assessed as ophthalmic changes at 50 to 450 mg/kg/day, po administered for 4 weeks followed by 2 week recovery period measured within 7 days of post recover period. It is filed as organism-based. Particulars: in vivo, 672 h, dose 50-450 mg/kg/day. The gist of the method:
(§1)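 SD rats, 6-7 weeks old (96 in total), split into vehicle, 50, 150 and 450 mg/kg/day groups of 12 females and 12 males each, given oral doses once daily for 4 weeks, then 2 weeks of recovery. Mortality, body weight, food intake, eyes, urine and neuropsychic signs were observed. Organ and bone marrow histopathology was done on 8 rats per sex per group after the last dose and on the remaining 4 per sex after 14 days of recovery.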

Data set [6] can be described thus: Toxicity in male Sprague-Dawley rat assessed as change in mean corpuscular hemoglobin at 150 mg/kg/day, po administered for 4 weeks followed by 2 week recovery period (Rvb =18.3 +/- 0.4 pg). Particulars: in vivo, 672 h. The class given is organism-based.
Data set [7] is described as follows: Toxicity in female Sprague-Dawley rat assessed as changes in neuropsychic symptoms at 50 to 450 mg/kg/day, po administered for 4 weeks measured during last 24 hrs of treatment period. Particulars: in vivo, 672 h, dose 50-450 mg/kg/day. It is filed as organism-based. A digest of the protocol:
as §1

The nature of data set [8]: Toxicity in female Sprague-Dawley rat assessed as change in hemoglobin count at 50 mg/kg/day, po administered for 4 weeks followed by 2 week recovery period (Rvb =136 +/- 7 g/L). The class given is organism-based. To be noted: in vivo, 672 h.
A short description of data set [9]: Toxicity in male Sprague-Dawley rat assessed as ophthalmic changes at 50 to 450 mg/kg/day, po administered for 4 weeks followed by 2 week recovery period. The class given is organism-based. Particulars: in vivo, 1008 h, dose 50-450 mg/kg/day, time 6 weeks.
The nature of data set [10]: Toxicity in female Sprague-Dawley rat assessed as abnormalities in urine at 50 to 450 mg/kg/day, po administered for 4 weeks followed by 2 week recovery period measured within last 7 days of recover period. To be noted: in vivo, 672 h, dose 50-450 mg/kg/day. The class given is organism-based. The gist of the method:
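SD rats, 6-7 weeks, 12 male and 12 female per group. Oral dosing once daily at 50, 150 or 450 mg/kg/day or vehicle for 4 weeks, then 2-week recovery. 8 per sex dissected after last dose, remaining 4 per sex after 14-day recovery. Body weight, urine, food intake and clinical signs monitored.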

Data set [11] in a line: Half life in CD-1 mouse hepatocytes at 2 uM by LC-MS/MS analysis. It is filed as ADME, cell-based, Hepatocyte. The gist of the method: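 Hepatocytes (male CD-1 mouse, male SD rat, male beagle dog, male cynomolgus monkey, pooled human), final 1 μM compound and 1 million cells/mL, made by mixing 2 μM compound with 2 million cells/mL. Incubated at 37 °C in a CO2 incubator; sampled at 0, 15, 30, 60, 90 and 120 min. Quenched with methanol/ACN containing 0.1% formic acid. Parent remaining measured by LC-MS/MS.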

Data set [12] can be described thus: Toxicity in Mycobacterium tuberculosis H37Rv infected Balb/c mouse assessed as change in body weight at 100 mg/kg/day, po administered via gavage 5 times per week for 3 weeks starting from 10 days post-infection (reference value: 21.29 +/- 0.84 g). It is filed as organism-based. To be noted: in vivo, 504 h, time 21 day.
A short description of data set [13]: Toxicity in male Sprague-Dawley rat assessed as change in lymphocyte level at 450 mg/kg/day, po administered for 4 weeks followed by 2 week recovery period (Rvb =77.4 +/- 3.7 %). The class given is organism-based. To be noted: in vivo, 672 h.
Data set [14] can be described thus: Oral bioavailability in Balb/c mouse at 25 mg/kg by LC-MS/MS analysis. It is filed as ADME, organism-based. To be noted: in vivo. The gist of the method:
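Female BALB/c mice, 20-25 g, five per route. Dosed 25 mg/kg p.o. in 0.5% carboxymethyl cellulose or 2.5 mg/kg i.v. in 10% DMSO/saline. Blood sampled 5 min-72 h (p.o.) or 2 min-48 h (i.v.), quantified by LC/MS/MS with ESI+. Parameters by non-compartmental analysis; F = (AUCpo×dose_iv)/(AUCiv×dose_po)×100%.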

Data set [15] is described as follows: Toxicity in male Sprague-Dawley rat assessed as change in lymphocyte level at 150 mg/kg/day, po administered for 4 weeks followed by 2 week recovery period (Rvb =77.4 +/- 3.7 %). The class given is organism-based. Particulars: in vivo, 672 h.
Data set [16] is described as follows: Toxicity in female Sprague-Dawley rat assessed as change in mean platelet volume at 450 mg/kg/day, po administered for 4 weeks followed by 2 week recovery period (Rvb =7.1 +/- 0.5 fL). It is filed as organism-based. To be noted: in vivo, 672 h.
Data set [17] can be described thus: Toxicity in female Sprague-Dawley rat assessed as histopathological changes in bone marrow at 450 mg/kg/day, po administered for 4 weeks measured post last dose. The class given is organism-based. Particulars: in vivo, 672 h. A digest of the protocol: as §1
Data set [18] is described as follows: Toxicity in male Sprague-Dawley rat assessed as change in platelet count at 50 mg/kg/day, po administered for 4 weeks followed by 2 week recovery period (Rvb =1077 +/- 117 10^9/L). The class given is organism-based. Particulars: in vivo, 672 h.
Data set [19] is described as follows: Toxicity in male Sprague-Dawley rat assessed as change in hematocrit level at 50 mg/kg/day, po administered for 4 weeks followed by 2 week recovery period (Rvb =45.2 +/- 1.7 %). The class given is organism-based. To be noted: in vivo, 672 h.
A short description of data set [20]: Toxicity in male Sprague-Dawley rat assessed as body weight loss at 50 to 450 mg/kg/day, po administered for 4 weeks followed by 2 week recovery period measured at 1 week interval. Particulars: in vivo, 672 h, dose 50-450 mg/kg/day. It is filed as organism-based. A digest of the protocol: as §1
Data set [21] in a line: Toxicity in male Sprague-Dawley rat assessed as change in neutrophil level at 150 mg/kg/day, po administered for 4 weeks followed by 2 week recovery period (Rvb =15.9 +/- 3.4 %). The class given is organism-based. Particulars: in vivo, 672 h.
Data set [22] is described as follows: Toxicity in female Sprague-Dawley rat assessed as change in mean corpuscular hemoglobin at 50 mg/kg/day, po administered for 4 weeks followed by 2 week recovery period (Rvb =18.5 +/- 0.6 pg). The class given is organism-based. To be noted: in vivo, 672 h.
The nature of data set [23]: Volume of distribution in Balb/c mouse at 2.5 mg/kg, iv by LC-MS/MS analysis. It is filed as ADME, organism-based. To be noted: in vivo.
The nature of data set [24]: Toxicity in female Sprague-Dawley rat assessed as change in red blood cell count at 450 mg/kg/day, po administered for 4 weeks followed by 2 week recovery period (Rvb =7.32 +/- 0.20 10^12/L). The class given is organism-based. To be noted: in vivo, 672 h.

Molecules are shown by their SMILES.

In the case of `CC(=O)NC[C@@H]1OC(=O)N2c3cc(F)c(N4CC[S+]([O-])CC4)cc3OC[C@@H]12`, the Activity entry in [1] is reported as “Non-Toxic”.

Take `CC(=O)NC[C@@H]1OC(=O)N2c3cc(F)c(N4CCSCC4)cc3OC[C@@H]12`: the Activity in data set [2] was 136 g/L; in [3], 2.97%; in data set [4], 83.7%; in [5] it was “Non-Toxic”; in data set [6], 18.5 pg; in [7], “Non-Toxic”. The Activity is 126 g/L in data set [8]; “Non-Toxic” in data set [9]; “Non-Toxic” in data set [10]; 21.25 g in [12]; 80.7% in data set [13]; 77.3% in data set [15]. For the same compound, the Activity in [16] is 7.5 fL; in [17] it was “Non-Toxic”; in [18], 955 10^9/L; in data set [19], 43.5%; in [20], “Non-Toxic”; in data set [21], 17%. The Activity in data set [22] is recorded as 18.5 pg; in data set [24], 6.53 10^12/L. The half-life at 2 µM in [11] came to 1.27 h. This compound also registered a bioavailability in [14] of 55.9%. This compound also gave a volume of distribution (Vd) in data set [23] of 2.72 L/kg.
